The values that follow come from ChEMBL document CHEMBL2440018 (J Med Chem, 2013).

Data set [1] concerns the target T1, Matrix metalloproteinase-9 (Homo sapiens, UniProt P14780). In words: Inhibition of human recombinant MMP-9 catalytic domain using MOCAcPLGLA2pr(Dnp)AR-NH2 as substrate by fluorescence spectrophotometric analysis.
The target of data set [2] is T2, Interstitial collagenase (Homo sapiens) (UniProt P03956).
T2 sequence (whole entry): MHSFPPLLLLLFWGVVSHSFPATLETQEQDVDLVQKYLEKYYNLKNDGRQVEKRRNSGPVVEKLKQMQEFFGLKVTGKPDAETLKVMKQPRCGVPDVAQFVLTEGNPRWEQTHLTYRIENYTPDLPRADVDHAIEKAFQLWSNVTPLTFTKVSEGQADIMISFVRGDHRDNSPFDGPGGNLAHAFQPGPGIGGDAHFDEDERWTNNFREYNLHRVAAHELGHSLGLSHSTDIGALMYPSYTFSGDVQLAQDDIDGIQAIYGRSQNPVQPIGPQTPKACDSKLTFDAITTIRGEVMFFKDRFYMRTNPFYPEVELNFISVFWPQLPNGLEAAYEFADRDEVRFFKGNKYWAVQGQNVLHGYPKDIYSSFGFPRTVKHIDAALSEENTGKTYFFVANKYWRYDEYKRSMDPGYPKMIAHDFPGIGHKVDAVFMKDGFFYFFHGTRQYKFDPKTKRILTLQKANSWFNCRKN
In words: Inhibition of human recombinant MMP-1 catalytic domain at 50 uM by fluorescence spectrophotometric analysis relative to control.

The target in data set [3] is 72 kDa type IV collagenase (Homo sapiens, UniProt P08253). Nature of the data set: Inhibition of human recombinant MMP-2 using MOCAcPLGLA2pr(Dnp)AR-NH2 as substrate by fluorescence spectrophotometric analysis.
Data set [4] concerns the target T3, Matrilysin (Homo sapiens) (UniProt P09237).
T3 sequence (whole entry): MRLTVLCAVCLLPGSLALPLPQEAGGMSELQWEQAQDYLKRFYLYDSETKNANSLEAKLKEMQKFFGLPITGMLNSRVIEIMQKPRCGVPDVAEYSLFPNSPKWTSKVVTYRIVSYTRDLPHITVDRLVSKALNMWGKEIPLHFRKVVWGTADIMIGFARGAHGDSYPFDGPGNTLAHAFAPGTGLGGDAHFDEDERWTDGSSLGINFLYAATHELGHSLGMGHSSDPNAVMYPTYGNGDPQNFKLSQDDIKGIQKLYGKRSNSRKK
Nature of the data set: Inhibition of human recombinant MMP-7 at 50 uM by fluorescence spectrophotometric analysis relative to control.

For data set [5], the species on record is Homo sapiens. Nature of the data set: Selectivity ratio of Ki for human recombinant MMP-8 catalytic domain to Ki for human recombinant MMP-2.
Data set [6] deals with T4, Matrix metalloproteinase-14 (Homo sapiens, UniProt P50281). In words: Inhibition of human recombinant MMP-14 catalytic domain using MOCAcPLGLA2pr(Dnp)AR-NH2 as substrate by fluorescence spectrophotometric analysis.
Data set [7] addresses Stromelysin-1 (Homo sapiens) (UniProt P08254). In words: Inhibition of human recombinant MMP-3 catalytic domain at 50 uM by fluorescence spectrophotometric analysis relative to control.
Data set [8] addresses MMP-2/MMP-9 (Homo sapiens) (UniProt P08253+P14780). In words: Selectivity ratio of Ki for human recombinant MMP-9 catalytic domain to Ki for human recombinant MMP-2.
The target of data set [9] is MMP-2/MMP-14 (Homo sapiens) (UniProt P50281+P08253). Nature of the data set: Selectivity ratio of Ki for human recombinant MMP-14 catalytic domain to Ki for human recombinant MMP-2.
The test system of data set [10] is Liver. In words: Metabolic stability in rat liver S9 fraction assessed as formation of 4-(4-(thiiran-2-ylmethylsulfonyl)phenoxy)phenol after 5 mins by reversed-phase LC/MS analysis. In kind it is ADME, subcellular. Conditions: s9, 5 min. In a few lines:
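Male rat liver S9 (1.0 mg) incubated with 10 μM compound (final) and 0.5 mM NADPH (final) in 50 mM potassium phosphate, pH 7.4, 37 °C. Aliquots taken at several time points. Reactions quenched with one volume acetonitrile containing internal standard, centrifuged, supernatant run on reversed-phase UPLC/ESI-MRM. Quantified by peak area ratio to internal standard.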

Data set [11] deals with T1, Matrix metalloproteinase-9. Nature of the data set: Inhibition of human recombinant MMP-9 catalytic domain using MOCAcPLGLA2pr(Dnp)AR-NH2 as substrate at 50 uM by fluorescence spectrophotometric analysis relative to control.
The target of data set [12] is T4, Matrix metalloproteinase-14. Nature of the data set: Inhibition of human recombinant MMP-14 catalytic domain using MOCAcPLGLA2pr(Dnp)AR-NH2 as substrate at 50 uM by fluorescence spectrophotometric analysis relative to control.
Data set [13] has as its system Liver. Nature of the data set: Half life in rat liver S9 fraction at 10 uM by reversed-phase UPLC/ESI-MRM analysis. In kind it is ADME, subcellular. The settings on record: s9, 10 µM. In a few lines: (§1)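 Male rat liver S9 (1.0 mg) with 0.5 mM NADPH and 10 µM compound (both final) in 50 mM potassium phosphate, pH 7.4, at 37 °C, sampled over time. Aliquots were stopped with acetonitrile containing internal standard, and the supernatant was run by UPLC/ESI-MRM. Half-lives used first-order kinetics on peak-area ratios to internal standard.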

The target in data set [14] is Stromelysin-1 (Homo sapiens) (UniProt P08254). In words: Inhibition of human recombinant MMP-3 catalytic domain at 30 uM by fluorescence spectrophotometric analysis relative to control.
The test system of data set [15] is Liver. In words: Primary phase half life in rat liver S9 fraction at 10 uM by reversed-phase UPLC/ESI-MRM analysis. The data set is classed as ADME, subcellular. The settings on record: s9, 10 µM. The gist of the method: as §1
Data set [16] has as its system Liver. Nature of the data set: Elimination half life in rat liver S9 fraction at 10 uM by reversed-phase UPLC/ESI-MRM analysis. In kind it is ADME, subcellular. Conditions: s9, 10 µM. In a few lines:
as §1

Activity calls are given as the source filed them. The calls are words filed in the database; no cut-off is given here.

T1 sequence (P14780 whole entry, the tested form may be a part): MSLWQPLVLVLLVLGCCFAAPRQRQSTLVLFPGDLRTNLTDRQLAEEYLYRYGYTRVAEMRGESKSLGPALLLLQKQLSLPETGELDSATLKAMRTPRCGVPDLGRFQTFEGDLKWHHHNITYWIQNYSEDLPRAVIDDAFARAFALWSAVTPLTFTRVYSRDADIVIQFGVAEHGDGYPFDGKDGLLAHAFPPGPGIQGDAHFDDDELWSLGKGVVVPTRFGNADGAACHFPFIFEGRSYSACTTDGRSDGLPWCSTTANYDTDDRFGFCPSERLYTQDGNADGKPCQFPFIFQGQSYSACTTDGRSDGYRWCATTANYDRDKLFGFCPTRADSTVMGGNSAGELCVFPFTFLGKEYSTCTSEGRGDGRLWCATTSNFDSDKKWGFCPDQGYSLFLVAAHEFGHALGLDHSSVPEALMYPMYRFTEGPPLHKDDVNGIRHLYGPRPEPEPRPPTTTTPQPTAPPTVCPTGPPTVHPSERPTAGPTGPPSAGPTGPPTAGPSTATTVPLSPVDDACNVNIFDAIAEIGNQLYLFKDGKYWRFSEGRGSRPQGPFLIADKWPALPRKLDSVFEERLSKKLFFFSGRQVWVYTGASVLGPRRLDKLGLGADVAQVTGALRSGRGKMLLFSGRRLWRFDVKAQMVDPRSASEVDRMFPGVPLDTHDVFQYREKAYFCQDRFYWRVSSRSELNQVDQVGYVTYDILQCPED
Chain of 72 kDa type IV collagenase (P08253 whole entry): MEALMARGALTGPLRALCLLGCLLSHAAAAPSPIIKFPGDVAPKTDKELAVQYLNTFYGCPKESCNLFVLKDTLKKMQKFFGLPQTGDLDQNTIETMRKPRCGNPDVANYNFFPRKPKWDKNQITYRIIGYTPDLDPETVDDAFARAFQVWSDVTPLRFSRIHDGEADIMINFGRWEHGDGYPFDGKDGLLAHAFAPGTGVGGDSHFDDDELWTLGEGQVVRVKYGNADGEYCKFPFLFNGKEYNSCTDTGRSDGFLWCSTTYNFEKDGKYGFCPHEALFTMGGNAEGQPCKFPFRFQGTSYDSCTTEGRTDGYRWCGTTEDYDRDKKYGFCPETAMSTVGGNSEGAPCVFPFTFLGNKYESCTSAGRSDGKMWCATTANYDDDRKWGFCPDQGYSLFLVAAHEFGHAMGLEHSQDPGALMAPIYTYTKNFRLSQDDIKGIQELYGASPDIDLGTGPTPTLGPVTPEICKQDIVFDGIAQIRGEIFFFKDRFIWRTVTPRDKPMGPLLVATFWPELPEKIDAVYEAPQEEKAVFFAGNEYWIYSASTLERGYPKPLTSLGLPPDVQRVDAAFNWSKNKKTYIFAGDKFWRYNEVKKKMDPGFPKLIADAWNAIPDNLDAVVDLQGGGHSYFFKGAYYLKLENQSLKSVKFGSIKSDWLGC

In the case of `CCCNC(=O)Oc1ccc(Oc2ccc(S(=O)(=O)CC3CS3)cc2)cc1` (stereo not given), the Ki (commonly the dissociation constant of the complex between target and ligand, obtained from inhibition or displacement) amounted to 52000 nM in data set [1], 760 nM in data set [3] and 27000 nM in data set [6]. Besides, the inhibition (in general, the change of the read-out against control, counted positive when it falls) in data set [2] is “inactive”. For the same compound, the figures for the inhibition in data set [4] and in data set [7] were 2% and 38%, respectively. For the same compound, the Ratio Ki in data set [5], in data set [8] and in data set [9] was 20 throughout.

On to `CNC(=O)Oc1ccc(Oc2ccc(S(=O)(=O)CC3CS3)cc2)cc1` (stereo not given), for which the results for the Ki in data set [1], in data set [3] and in [6] were 10000 nM, 390 nM and 12000 nM, respectively. Besides, the results for the inhibition in [2], in [4] and in [7] were 8%, 6% and 30%, respectively. The Ratio Ki in [5], in [8] and in data set [9] was 20 each time.

As for `CCOC(=O)Oc1ccc(Oc2ccc(S(=O)(=O)CC3CS3)cc2)cc1` (stereo not given), the inhibition entry in data set [2] was “inactive”. Moreover, the Ki in data set [3] was 230 nM; in [6] it was 2700 nM. The values for the inhibition in [4] and in [7] were 9% and 39%, respectively. The Stability result in data set [10] is reported as “Unstable”. In data set [8], the Ratio Ki stood at 2.

Consider `CNC(=O)Nc1ccc(Oc2ccc(S(=O)(=O)CC3CS3)cc2)cc1` (stereo not given), for which the Ki came to 9900 nM in data set [1], 240 nM in data set [3] and 19000 nM in data set [6]. Besides, the inhibition result in [2] is “inactive”. Further, the inhibition in data set [4] is 8%; in [7], 21%. In addition, the Ratio Ki in data set [5], in data set [8] and in data set [9] was 20 throughout.

For the compound `CCCNC(=O)Nc1ccc(Oc2ccc(S(=O)(=O)CC3CS3)cc2)cc1` (stereo not given), the inhibition entry in data set [2] and in [4] was “inactive” throughout. Moreover, the Ki in data set [3] is 560 nM. For the same compound, the Ratio Ki in data set [5], in data set [8] and in [9] was 20 in each case. Further, the inhibition in [11] is 7%; in data set [7], 18%; in data set [12] it was 8%.

As for `CC(C)NC(=O)Oc1ccc(Oc2ccc(S(=O)(=O)CC3CS3)cc2)cc1` (stereo not given), the inhibition entry in data set [2] and in data set [4] was “inactive” throughout. The Ki in [3] was 690 nM. Further, the Ratio Ki in data set [5], in data set [8] and in [9] was 20 in each case. Besides, the inhibition came to 22% in data set [11], 3% in [7] and 30% in data set [12].

For the compound `CCCOC(=O)Oc1ccc(Oc2ccc(S(=O)(=O)CC3CS3)cc2)cc1` (stereo not given), the Ki in data set [1] was 1000 nM; in data set [3], 310 nM; in data set [6], 2800 nM. Moreover, in data set [2], the inhibition entry was “inactive”. The inhibition in [4] turned out to be 10%; in data set [7], 29%. Also, the Ratio Ki in data set [8] is 2.

Regarding `CC(C)OC(=O)Oc1ccc(Oc2ccc(S(=O)(=O)CC3CS3)cc2)cc1` (stereo not given), the Ki in [1] worked out at 1300 nM; in [3] it was 480 nM; in data set [6], 3000 nM. Moreover, the inhibition result in data set [2] was “inactive”. The inhibition in [4] came out at 13%; in data set [7], 9%. In addition, the Ratio Ki in data set [8] amounted to 2.

Take `CC(C)OC(=O)Nc1ccc(Oc2ccc(S(=O)(=O)CC3CS3)cc2)cc1` (stereo not given): the Ki in [1] is 2700 nM; in data set [3], 680 nM; in data set [6] it was 2500 nM. The inhibition result in data set [2], in [4] and in [7] was “inactive” each time. Further, the Ratio Ki in [8] was 2.

For the compound `CCOC(=O)Nc1ccc(Oc2ccc(S(=O)(=O)CC3CS3)cc2)cc1` (stereo not given), the inhibition result in data set [2] and in data set [4] was “inactive” each time. In addition, the Ki in data set [3] turned out to be 290 nM; in data set [6], 1900 nM. Also, the t1/2 in data set [13] stood at 24.8 min. Further, in [7], the inhibition amounted to 37%.

As to `O=S(=O)(CC1CS1)c1ccc(Oc2ccc(O)cc2)cc1` (stereo not given), in [13], the t1/2 is given as 23.5 min.

In the case of `COC(=O)Oc1ccc(Oc2ccc(S(=O)(=O)CC3CS3)cc2)cc1` (stereo not given), the Ki stood at 230 nM in data set [1], 160 nM in data set [3] and 2400 nM in [6]. The values for the inhibition in [2], in [4] and in data set [14] were 7%, 11% and 31%, respectively. In addition, the Ratio Ki in data set [8] was 2.

Turning to `CCCOC(=O)Nc1ccc(Oc2ccc(S(=O)(=O)CC3CS3)cc2)cc1` (stereo not given), the Ki was 1100 nM in data set [1], 490 nM in data set [3] and 2100 nM in data set [6]. Moreover, the inhibition result in data set [2] and in [4] was “inactive” each time. Further, the inhibition in data set [7] was 27%. In [8], the Ratio Ki was determined as 2.

Take `CC(C)NC(=O)Nc1ccc(Oc2ccc(S(=O)(=O)CC3CS3)cc2)cc1` (stereo not given): the inhibition result in data set [2] is “inactive”. In data set [3], the Ki came out at 420 nM. Also, the inhibition amounted to 6% in data set [4], 26% in data set [11], 4% in data set [7] and 37% in data set [12]. The Ratio Ki in [5], in [8] and in [9] was 20 each time.

In turn, `Nc1ccc(Oc2ccc(S(=O)(=O)CC3CS3)cc2)cc1` (stereo not given) yielded an alphat1/2 in data set [15] of 14 min. In data set [16], the “beta t1/2” value is recorded as 59 min.
